Assay results from publication PMC9870662 (Medicinal Chemistry Research, 2023).
Like-named read-outs stand apart in the source and are kept apart here.

Tests used:
Ovine COX-1 = molecular target: T1, Ovine COX-1 (Ovis aries, UniProt P05979); test: COX-1 enzyme inhibition assay; type: biochemical
T1 sequence (P05979 25-600): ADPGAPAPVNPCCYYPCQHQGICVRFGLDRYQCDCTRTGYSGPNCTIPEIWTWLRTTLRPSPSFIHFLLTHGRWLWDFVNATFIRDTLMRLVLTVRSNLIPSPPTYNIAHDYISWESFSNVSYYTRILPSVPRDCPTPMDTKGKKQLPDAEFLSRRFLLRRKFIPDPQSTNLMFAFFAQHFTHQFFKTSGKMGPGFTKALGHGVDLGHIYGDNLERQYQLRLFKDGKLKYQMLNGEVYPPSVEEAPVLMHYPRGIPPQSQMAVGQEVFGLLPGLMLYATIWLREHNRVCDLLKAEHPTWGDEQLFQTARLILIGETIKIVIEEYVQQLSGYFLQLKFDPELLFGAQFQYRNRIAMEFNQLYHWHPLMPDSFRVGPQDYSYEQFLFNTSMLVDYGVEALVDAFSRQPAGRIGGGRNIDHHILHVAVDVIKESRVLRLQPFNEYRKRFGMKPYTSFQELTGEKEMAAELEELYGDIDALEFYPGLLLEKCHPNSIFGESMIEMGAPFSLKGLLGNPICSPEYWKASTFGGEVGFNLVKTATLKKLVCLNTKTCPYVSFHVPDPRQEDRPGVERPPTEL

Human recombinant COX-2 = molecular target: T2, Human recombinant COX-2 (Homo sapiens, UniProt P35354); test: biochemical
T2 sequence (P35354 18-604): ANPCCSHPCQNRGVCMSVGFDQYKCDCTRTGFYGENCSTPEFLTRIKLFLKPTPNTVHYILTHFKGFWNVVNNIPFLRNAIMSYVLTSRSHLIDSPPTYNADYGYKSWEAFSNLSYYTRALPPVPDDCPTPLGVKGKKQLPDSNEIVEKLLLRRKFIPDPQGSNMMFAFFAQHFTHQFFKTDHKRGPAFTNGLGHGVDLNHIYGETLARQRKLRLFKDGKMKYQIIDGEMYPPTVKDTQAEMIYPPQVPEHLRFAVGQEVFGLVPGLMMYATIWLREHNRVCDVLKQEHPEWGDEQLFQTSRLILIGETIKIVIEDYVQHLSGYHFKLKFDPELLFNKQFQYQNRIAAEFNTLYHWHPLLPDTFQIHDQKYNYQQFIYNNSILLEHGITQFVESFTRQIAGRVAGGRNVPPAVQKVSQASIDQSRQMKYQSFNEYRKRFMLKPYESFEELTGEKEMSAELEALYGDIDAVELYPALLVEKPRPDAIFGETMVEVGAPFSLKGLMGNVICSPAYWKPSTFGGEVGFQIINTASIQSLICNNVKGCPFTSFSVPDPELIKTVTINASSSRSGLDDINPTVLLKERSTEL

[1] = test system: MCF-7 breast cancer cell line; test: MTT cytotoxicity assay; type: cell-based; conditions: for inhibition at 10 µM: Homo sapiens, MCF7, 72 h, read-out: % Inhibition (10 µM); for % Inhibition (10 µM): MCF-7, 72 h, MTT
How it was run: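 MCF-7 cells from IBRC seeded in RPMI1640 at 37 °C, 5% CO2, high humidity. After one day, medium replaced with medium containing test compound; celecoxib as reference, plain medium as control. Incubated 72 h, then MTT added for 4 h at 37 °C. Supernatant removed, cells exposed to DMSO 20 min at 37 °C, absorbance read at 570 nm.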

male NMRI mice = test: Acetic acid-induced writhing test; type: in vivo; conditions: for Response (n) Mean ± SD: number of writhing responses during 30 min, eight mice; for Estimated ED50 (mg/kg) (95% Confidence Interval): i.p., nonlinear regression of log dose-response curve; for ED50: Mus musculus, ip, read-out: Estimated ED50 (mg/kg) (95% Confidence Interval)
[2] = read-out: IC50 in µM Ovine COX-1, fluorescent enzyme kit
[3] = read-out: IC50 in µM Human recombinant COX-2

SMILES | IC50 (Ovine COX-1) [µM] | IC50 (Human recombinant COX-2) [µM] | inhibition at 10 µM [1] [%] | IC50 (Ovine COX-1; [2]) [µM] | IC50 (Human recombinant COX-2; [3]) [µM] | Response (n) Mean ± SD (male NMRI mice; 10 mg/kg i.p.) | Response (n) Mean ± SD (male NMRI mice; 20 mg/kg i.p.) | Response (n) Mean ± SD (male NMRI mice; 40 mg/kg i.p.) | Response (n) Mean ± SD (male NMRI mice; 80 mg/kg i.p.) | Estimated ED50 (mg/kg) (95% Confidence Interval) (male NMRI mice) | % Inhibition (10 µM) [1] [%] | Selectivity Index (SI) (Human recombinant COX-2; COX-1 vs COX-2) | Response (n) Mean ± SD (male NMRI mice; 5 mg/kg i.p.) | ED50 (male NMRI mice) [mg/kg] | Selectivity Index (SI) (Human recombinant COX-2)
COc1cccc(-c2cc(-c3ccc(S(C)(=O)=O)cc3)nc3nc4ccccc4n23)c1 [Compound 5f, 4-(3-Methoxyphenyl)-2-(4-(methylsulfonyl)phenyl)benzo[4,5]imidazo[1,2-a]pyrimidine] | > 100 | > 100 | 75.4 | – | – | – | – | – | – | – | – | – | – | – | –
CS(=O)(=O)c1ccc(-c2cc(-c3cccc(F)c3)n3c(n2)nc2ccccc23)cc1 [Compound 5k, 4-(3-Flourophenyl)-2-(4-(methylsulfonyl)phenyl)benzo[4,5]imidazo[1,2-a]pyrimidine] | – | – | – | > 100 | 5.8 | 32.38 ± 2.34 | 25.38 ± 3.43 | 17.63 ± 4.79 | 11.88 ± 3.18 | 22.80 (20.03–25.92) mg/kg | 58.73 | – | – | – | –
CS(=O)(=O)c1ccc(-c2cc(-c3cccc(Cl)c3)n3c(n2)nc2ccccc23)cc1 [Compound 5n, 4-(3-Chlorophenyl)-2-(4-(methylsulfonyl)phenyl)benzo[4,5]imidazo[1,2-a]pyrimidine] | 10.4 | 0.24 | 72.7 | – | – | 23.50 ± 3.20 | 19.88 ± 4.11 | 15.75 ± 4.35 | 11.50 ± 3.77 | – | – | 43.3 | 28.50 ± 4.72 | 12.1 | –
CS(=O)(=O)c1ccc(-c2cc(-c3ccccc3F)n3c(n2)nc2ccccc23)cc1 [Compound 5j, 4-(2-Flourophenyl)-2-(4-(methylsulfonyl)phenyl)benzo[4,5]imidazo[1,2-a]pyrimidine] | – | – | – | 14 | 0.28 | 25.88 ± 2.98 | 19.88 ± 3.06 | 16.75 ± 3.11 | 13.38 ± 2.45 | 15.34 (13.14–17.89) mg/kg | 76.73 | – | 33.75 ± 1.39 | – | 50
CS(=O)(=O)c1ccc(-c2cc(-c3ccccc3)n3c(n2)nc2ccccc23)cc1 [Compound 5a, 2-(4-(Methylsulfonyl)phenyl)-4-phenylbenzo[4,5]imidazo[1,2-a]pyrimidine] | 6.1 | 0.05 | 53.3 | – | – | 20.75 ± 3.07 | 17.25 ± 2.95 | 12.63 ± 2.64 | 10.00 ± 1.50 | – | – | 122 | 25 ± 1.58 | 8.65 | –
Cc1ccccc1-c1cc(-c2ccc(S(C)(=O)=O)cc2)nc2nc3ccccc3n12 [Compound 5b, 2-(4-(Methylsulfonyl)phenyl)-4-(o-tolyl)benzo[4,5]imidazo[1,2-a]pyrimidine] | 48.3 | > 100 | 76.9 | – | – | – | – | – | – | – | – | – | – | – | –
COc1cc(-c2cc(-c3ccc(S(C)(=O)=O)cc3)nc3nc4ccccc4n23)cc(OC)c1OC [Compound 5i, 4-(3,4,5-Trimethoxyphenyl)-2-(4-(methylsulfonyl)phenyl)benzo[4,5]imidazo[1,2-a] pyrimidine] | 16.3 | 0.58 | 77.9 | – | – | 39.25 ± 2.38 | 30.87 ± 3.82 | 24.62 ± 3.04 | 15.87 ± 3.18 | – | – | 28.1 | – | 40.1 | –
COc1ccccc1-c1cc(-c2ccc(S(C)(=O)=O)cc2)nc2nc3ccccc3n12 [Compound 5e, 4-(2-Methoxyphenyl)-2-(4-(methylsulfonyl)phenyl)benzo[4,5]imidazo[1,2-a]pyrimidine] | 6.9 | 0.06 | 74.3 | – | – | 36.63 ± 1.41 | 28.25 ± 3.99 | 19.13 ± 3.76 | 15 ± 1.58 | – | – | 115 | 38.38 ± 1.32 | 29 | –
COc1ccc(-c2cc(-c3ccc(S(C)(=O)=O)cc3)nc3nc4ccccc4n23)cc1 [Compound 5g, 4-(4-Methoxyphenyl)-2-(4-(methylsulfonyl)phenyl)benzo[4,5]imidazo[1,2-a]pyrimidine] | > 100 | 5.4 | 79.6 | – | – | 36.63 ± 1.32 | 29.13 ± 6.27 | 21.88 ± 3.37 | 13.63 ± 1.32 | – | – | > 18.5 | – | 32.1 | –
CS(=O)(=O)c1ccc(-c2cc(-c3ccc(Cl)cc3)n3c(n2)nc2ccccc23)cc1 [Compound 5o, 4-(4-Chlorophenyl)-2-(4-(methylsulfonyl)phenyl)benzo[4,5]imidazo[1,2-a]pyrimidine] | 17.8 | > 100 | 72.3 | – | – | – | – | – | – | – | – | – | – | – | –
CS(=O)(=O)c1ccc(-c2cc(-c3ccc(F)cc3)n3c(n2)nc2ccccc23)cc1 [Compound 5l, 4-(4-Flourophenyl)-2-(4-(methylsulfonyl)phenyl)benzo[4,5]imidazo[1,2-a]pyrimidine] | – | – | – | 38.8 | 0.69 | 34.25 ± 1.71 | 26.13 ± 2.67 | 19.25 ± 4.32 | 11.75 ± 1.48 | 25.26 (22.90–27.91) mg/kg | 56.67 | – | – | – | –
COc1ccc(-c2cc(-c3ccc(S(C)(=O)=O)cc3)nc3nc4ccccc4n23)cc1OC [Compound 5h, 4-(3,4-Dimethoxyphenyl)-2-(4-(methylsulfonyl)phenyl)benzo[4,5]imidazo[1,2-a]pyrimidine] | 13.9 | > 100 | 79.3 | – | – | – | – | – | – | – | – | – | – | – | –
Cc1ccc(-c2cc(-c3ccc(S(C)(=O)=O)cc3)nc3nc4ccccc4n23)cc1 [Compound 5d, 2-(4-(Methylsulfonyl)phenyl)-4-(p-tolyl)benzo[4,5]imidazo[1,2-a]pyrimidine] | 40.8 | 0.68 | 78.2 | – | – | 17.88 ± 4.28 | 14.75 ± 4.47 | 13.25 ± 2.59 | 10.25 ± 2.73 | – | – | 60 | 18.63 ± 5.87 | 5.75 | –
Cc1ccc(-c2cc(C(F)(F)F)nn2-c2ccc(S(N)(=O)=O)cc2)cc1 [Celecoxib, reference compound] | – | – | 75.8 | – | – | 33.62 ± 1.79 | 26.37 ± 2.86 | 13.75 ± 2.72 | 7.37 ± 2.39 | – | – | – | – | 20.2 | –
CS(=O)(=O)c1ccc(-c2cc(-c3ccccc3Cl)n3c(n2)nc2ccccc23)cc1 [Compound 5m, 4-(2-Chlorophenyl)-2-(4-(methylsulfonyl)phenyl)benzo[4,5]imidazo[1,2-a]pyrimidine] | 15.2 | > 100 | 51.3 | – | – | – | – | – | – | – | – | – | – | – | –
Cc1cccc(-c2cc(-c3ccc(S(C)(=O)=O)cc3)nc3nc4ccccc4n23)c1 [Compound 5c, 2-(4-(Methylsulfonyl)phenyl)-4-(m-tolyl)benzo[4,5]imidazo[1,2-a]pyrimidine] | 24 | > 100 | 76 | – | – | – | – | – | – | – | – | – | – | – | –
